In ChEMBL document CHEMBL2331484, “Synthesis and biological evaluation of scopoletin derivatives” (Bioorg Med Chem, 2013):
Active and inactive are the calls of the source. The calls are words filed in the database; no cut-off is given here.

How the values were obtained:
HUVEC [1] = assay: Effect on total p38 MAPK level in VEGF-stimulated HUVEC pretreated at 10 to 50 umol/L for 30 mins before VEGF addition by Western blot analysis; assay type: functional, cell-based; conditions: Homo sapiens
HUVEC [2] = assay: Effect on total src level in VEGF-stimulated HUVEC pretreated at 10 to 50 umol/L for 30 mins before VEGF addition by Western blot analysis; assay type: functional, cell-based; conditions: Homo sapiens
HUVEC [3] = assay: Effect on total ERK1/2 level in VEGF-stimulated HUVEC pretreated at 10 to 50 umol/L for 30 mins before VEGF addition by Western blot analysis; assay type: functional, cell-based; conditions: Homo sapiens
HUVEC [4] = assay: Effect on total akt level in VEGF-stimulated HUVEC pretreated at 10 to 50 umol/L for 30 mins before VEGF addition by Western blot analysis; assay type: functional, cell-based; conditions: Homo sapiens
[5] = target: MAP kinase p38 (Homo sapiens) (UniProt O15264+Q15759+Q16539+P53778); assay: Inhibition of VEGF receptor signaling in VEGF-stimulated HUVEC assessed a effect on p38 MAPK phosphorylation pretreated at 10 to 50 umol/L for 30 mins before VEGF addition by Western blot analysis; assay type: protein assay
[6] = Inhibition of VEGF receptor signaling in VEGF-stimulated HUVEC assessed a effect on src phosphorylation pretreated at 10 to 50 umol/L for 30 mins before VEGF addition by Western blot analysis; assay type: cell-based; conditions: Homo sapiens
[7] = Inhibition of VEGF receptor signaling in HUVEC assessed a inhibition of VEGF-induced Akt phosphorylation pretreated at 10 to 50 umol/L for 30 mins before VEGF addition by Western blot analysis; assay type: cell-based; conditions: Homo sapiens
PANC-1 [8] = assay: Inhibition of MMP-2 protein expression in human PANC1 cells at 10 to 50 umol/L after 24 hrs by SDS-PAGE analysis; assay type: functional, cell-based
How it was run: (§1)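 Gelatin zymography of culture medium from equal numbers of PANC-1 cells exposed to compound for 24 h. Samples run non-reduced and unboiled on 10% polyacrylamide with 1 mg/mL gelatin. Gel washed in 2.5% Triton X-100 buffer, digested 14 h at 37 °C in Tris–HCl/CaCl2/ZnCl2 buffer pH 7.6, then Coomassie-stained. Clear bands imaged.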

[9] = Inhibition of VEGF receptor signaling in HUVEC assessed a inhibition of VEGF-induced ERK1/2 phosphorylation pretreated at 10 to 50 umol/L for 30 mins before VEGF addition by Western blot analysis; assay type: cell-based; conditions: Homo sapiens
PANC-1 [10] = assay: Inhibition of MMP-9 protein expression in human PANC1 cells at 10 to 50 umol/L after 24 hrs by SDS-PAGE analysis; assay type: functional, cell-based; how it was run: as §1
Gallus gallus [11] = organism: Gallus gallus; assay: Antiangiogenic activity in chicken embryo chorioallantoic membrane model assessed as inhibition of new blood vessel formation at 10 nmol/egg after 48 hrs by microscopy; assay type: functional, tissue-based
How it was run: (§2)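 Fertilized chicken eggs incubated seven days at 37.5 °C, ~55% humidity, and the air sac membrane was detached. Sterile 5 × 5 mm filter paper soaked with DMSO or compound (5 and 10 nmol/egg) was air-dried and placed on the CAM. Eggs were sealed and reincubated. Fat emulsion (20%) was injected into the CAM and vessels photographed. Three independent experiments.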

Gallus gallus [12] = organism: Gallus gallus; assay: Antiangiogenic activity in chicken embryo chorioallantoic membrane model assessed as inhibition of new blood vessel formation at 5 nmol/egg after 48 hrs by microscopy; assay type: functional, tissue-based; how it was run: as §2
HUVEC [13] = assay: Antiangiogenic activity against HUVEC assessed as inhibition of VEGF-induced branching and network formation at 25 umol/L after 5 hrs by microscopy; assay type: functional, cell-based; conditions: Homo sapiens
How it was run: (§3)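 Matrigel-coated wells gelled 37 °C 30 min. DMSO or compound (final 25 µmol/L) added for 30 min before plating. After 5 h, enclosed complete tubes counted in five random fields by microscopy. Triplicate experiments, means ± SEM.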

HUVEC [14] = assay: Antiangiogenic activity against HUVEC assessed as inhibition of VEGF-induced tube formation at 25 umol/L after 5 hrs by microscopy; assay type: functional, cell-based; conditions: Homo sapiens; how it was run: as §3
HUVEC [15] = assay: Antiangiogenic activity against HUVEC assessed as inhibition of VEGF-induced cell migration at 25 umol/L after 20 hrs by Boyden chamber assay; assay type: functional, cell-based; conditions: Homo sapiens
How it was run: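 Boyden chamber, 8.0 µm membrane. HUVECs at 80% confluence serum-starved 12 h in basal medium and suspended at 1 × 10⁶ cells/mL. Pre-treated 30 min at room temperature with DMSO or compound (final 25 µmol/L). After 20 h cells fixed, stained, and counted in five random fields. Triplicate experiments.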

HuT78 = assay: Cytotoxicity against human HUT78 cells after 24 hrs by MTT assay; assay type: functional, cell-based; conditions: HuT78, 24 h
K562 = assay: Cytotoxicity against human K562 cells after 24 hrs by MTT assay; assay type: functional, cell-based; conditions: K562, 24 h
HL-60 = assay: Cytotoxicity against human HL60 cells after 24 hrs by MTT assay; assay type: functional, cell-based; conditions: HL-60, 24 h
[16] = Cytotoxicity against human SHG44 cells after 24 hrs by MTT assay; assay type: functional, cell-based; conditions: SHG-44, 24 h
A-431 = assay: Cytotoxicity against human A431 cells after 24 hrs by MTT assay; assay type: functional, cell-based; conditions: A-431, 24 h
A549 = assay: Cytotoxicity against human A549 cells after 24 hrs by MTT assay; assay type: functional, cell-based; conditions: A549, 24 h
MKN-45 = assay: Cytotoxicity against human MKN45 cells after 24 hrs by MTT assay; assay type: functional, cell-based; conditions: MKN-45, 24 h
HCT-116 = assay: Cytotoxicity against human HCT116 cells after 24 hrs by MTT assay; assay type: functional, cell-based; conditions: HCT-116, 24 h
HepG2 = assay: Cytotoxicity against human HepG2 cells after 24 hrs by MTT assay; assay type: functional, cell-based; conditions: HepG2, 24 h
MDA-MB-231 = assay: Cytotoxicity against human MDA-MB-231 cells after 24 hrs by MTT assay; assay type: functional, cell-based; conditions: MDA-MB-231, 24 h
MDA-MB-435 = assay: Cytotoxicity against human MDA-MB-435 cells after 24 hrs by MTT assay; assay type: functional, cell-based; conditions: MDA-MB-435, 24 h
BXPC-3 = assay: Cytotoxicity against human BxPC3 cells after 24 hrs by MTT assay; assay type: functional, cell-based; conditions: BXPC-3, 24 h
PANC-1 [17] = assay: Cytotoxicity against human PANC1 cells after 24 hrs by MTT assay; assay type: functional, cell-based; conditions: PANC-1, 24 h
PBMC = assay: Cytotoxicity against human PBMC after 24 hrs by MTT assay; assay type: cell-based
HUVEC [18] = assay: Antiproliferative activity against HUVEC assessed as growth inhibition rate after 24 hrs by MTT assay; assay type: functional, cell-based; conditions: Homo sapiens
How it was run: (§4)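 HUVECs (passages 3–5, primary cord isolates) seeded at 1 × 10⁴ cells/well. Medium replaced with M199 containing 1% FBS plus compound. Viability read by MTT after 24 h. Percent inhibition was calculated from A570 minus A630 of treated versus control wells, and IC50 determined. Triplicate experiments, means ± SEM.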

HUVEC [19] = assay: Antiproliferative activity against HUVEC assessed as growth inhibition rate at 100 uM after 24 hrs by MTT assay; assay type: functional; conditions: Homo sapiens, read-out: GI; how it was run: as §4
HUVEC [20] = assay: Antiproliferative activity against HUVEC assessed as growth inhibition rate at 10 uM after 24 hrs by MTT assay; assay type: functional; conditions: Homo sapiens, read-out: GI; how it was run: as §4
HUVEC [21] = assay: Antiangiogenic activity against HUVEC assessed as inhibition of VEGF-induced migration at 25 umol/L after 20 hrs by microscopy; conditions: Homo sapiens

For `COc1cc2ccc(=O)oc2cc1OCC(=O)c1ccc(Cl)cc1`, the Activity (HUVEC [1]) was “inactive”, the Activity (HUVEC [2]) was “inactive” and the Activity (HUVEC [3]) was “inactive”. The Activity (HUVEC [4]) was “inactive”, the inhibition [5] was “inactive” and the inhibition [6] was “inactive”. For the same compound, the inhibition [7] was “Active”, the inhibition (PANC-1 [8]) was “Active” and the inhibition [9] was “inactive”. The inhibition (PANC-1 [10]) was “Active”, the inhibition (Gallus gallus [11]) was “Active” and the inhibition (Gallus gallus [12]) was “Active”. For the same compound, the inhibition (HUVEC [13]) was “Active”, the inhibition (HUVEC [14]) was “Active” and the inhibition (HUVEC [15]) was “Active”. It also gave an IC50 (HuT78) of 62.1 µM, an IC50 (K562) of 52.5 µM and an IC50 (HL-60) of 65.7 µM. For the same compound, the IC50 [16] was > 100 µM, the IC50 (A-431) was > 100 µM and the IC50 (A549) was > 100 µM. For the same compound, the IC50 (MKN-45) was 99.2 µM, the IC50 (HCT-116) was 59.5 µM and the IC50 (HepG2) was 56.3 µM. For the same compound, the IC50 (MDA-MB-231) was > 100 µM, the IC50 (MDA-MB-435) was 92.4 µM and the IC50 (BXPC-3) was > 100 µM. For the same compound, the IC50 (PANC-1 [17]) was 19.8 µM, the IC50 (PBMC) was > 100 µM and the IC50 (HUVEC [18]) was 10 µM. For the same compound, the inhibition of growth at 100 µM (HUVEC [19]) was 83.8%, the inhibition of growth at 10 µM (HUVEC [20]) was 62.6% and the inhibition (HUVEC [21]) was “Active”.
In the case of `COc1cc2ccc(=O)oc2cc1OCC(=O)c1ccc(Br)cc1`, the Activity (HUVEC [1]) is reported as “inactive”, the Activity (HUVEC [2]) is reported as “inactive” and the Activity (HUVEC [3]) is reported as “inactive”. For the same compound, the Activity (HUVEC [4]) was “inactive”, the inhibition [5] was “inactive” and the inhibition [6] was “inactive”. The inhibition [7] was “Active”, the inhibition (PANC-1 [8]) was “Active” and the inhibition [9] was “Active”. For the same compound, the inhibition (PANC-1 [10]) was “Active”, the inhibition (Gallus gallus [11]) was “Active” and the inhibition (Gallus gallus [12]) was “Active”. The inhibition (HUVEC [13]) was “Active”, the inhibition (HUVEC [14]) was “Active” and the inhibition (HUVEC [15]) was “Active”. For the same compound, the IC50 (HuT78) was 93.7 µM, the IC50 (K562) was 70 µM and the IC50 (HL-60) was 90.4 µM. For the same compound, the IC50 [16] was > 100 µM, the IC50 (A-431) was > 100 µM and the IC50 (A549) was > 100 µM. The IC50 (MKN-45) was > 100 µM, the IC50 (HCT-116) was > 100 µM and the IC50 (HepG2) was 90.4 µM. For the same compound, the IC50 (MDA-MB-231) was 47 µM, the IC50 (MDA-MB-435) was > 100 µM and the IC50 (BXPC-3) was > 100 µM. For the same compound, the IC50 (PANC-1 [17]) was 63.7 µM, the IC50 (PBMC) was > 100 µM and the IC50 (HUVEC [18]) was 16.8 µM. The inhibition of growth at 100 µM (HUVEC [19]) was 97.5%, the inhibition of growth at 10 µM (HUVEC [20]) was 13.2% and the inhibition (HUVEC [21]) was “Active”.
